Results published in ChEMBL document CHEMBL1153456, “Synthesis and opioid receptor activity of indolopropellanes” (Bioorg Med Chem Lett, 2009).

Legend:
[1] = target: T1, Kappa-type opioid receptor (Homo sapiens, UniProt P41145); assay: Displacement of [3H]U50488 from human kappa opioid receptor expressed in CHO cells; assay type: cell-based
How it was run: (§1)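 Binding was run on CHO membranes at 0.5 mg protein per sample, incubated at 25 °C in 50 mM Tris–HCl pH 7.5 with the receptor-specific radioligand and 12 compound concentrations. Naloxone defined nonspecific binding. Values are means ± SEM from three experiments, each run in triplicate.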

[2] = target: T2, Delta-type opioid receptor (Homo sapiens, UniProt P41143); assay: Displacement of [3H]naltrindole from human delta opioid receptor expressed in CHO cells; assay type: cell-based; how it was run: as §1
Mu-type opioid receptor [3] = target: T3, Mu-type opioid receptor (Homo sapiens, UniProt P35372); assay: Displacement of [3H]DAMGO from human mu opioid receptor expressed in CHO cells; assay type: cell-based; how it was run: as §1
[4] = target: T2, Delta-type opioid receptor; assay: Agonist activity at human delta opioid receptor expressed in CHO cells assessed as stimulation of [35S]GTPgammaS binding by scintillation counting; assay type: functional, cell-based
How it was run: (§2)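 CHO cell membranes expressing the opioid receptor were incubated with varying concentrations of compound in the presence of 0.8 nM [35S]GTPγS. EC50 and Emax were derived from the concentration–response data. Values are means from three experiments, each run in triplicate.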

Mu-type opioid receptor [5] = target: T3, Mu-type opioid receptor; assay: Agonist activity at human mu opioid receptor expressed in CHO cells assessed as stimulation of [35S]GTPgammaS binding by scintillation counting; assay type: functional, cell-based; how it was run: as §2
[6] = target: T1, Kappa-type opioid receptor; assay: Agonist activity at human kappa opioid receptor expressed in CHO cells assessed as stimulation of [35S]GTPgammaS binding by scintillation counting; assay type: functional, cell-based; how it was run: as §2
[7] = target: Delta-type opioid receptor (Rattus norvegicus, UniProt P33533); assay: Displacement of [3H]p-Cl-DPDPE from rat delta opioid receptor expressed in rat C6 cells
Delta-type opioid receptor (Rattus norvegicus, UniProt P33533), sequence (P33533 whole entry): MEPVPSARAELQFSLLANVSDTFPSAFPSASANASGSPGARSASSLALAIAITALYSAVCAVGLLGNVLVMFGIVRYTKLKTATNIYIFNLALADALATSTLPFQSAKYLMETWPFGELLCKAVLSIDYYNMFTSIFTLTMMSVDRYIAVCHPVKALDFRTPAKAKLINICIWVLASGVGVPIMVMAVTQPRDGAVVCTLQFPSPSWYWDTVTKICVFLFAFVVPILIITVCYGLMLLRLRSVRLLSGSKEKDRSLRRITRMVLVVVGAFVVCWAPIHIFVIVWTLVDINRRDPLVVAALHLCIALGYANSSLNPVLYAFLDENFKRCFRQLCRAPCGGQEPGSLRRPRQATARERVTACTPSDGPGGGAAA

T3 sequence (P35372 whole entry): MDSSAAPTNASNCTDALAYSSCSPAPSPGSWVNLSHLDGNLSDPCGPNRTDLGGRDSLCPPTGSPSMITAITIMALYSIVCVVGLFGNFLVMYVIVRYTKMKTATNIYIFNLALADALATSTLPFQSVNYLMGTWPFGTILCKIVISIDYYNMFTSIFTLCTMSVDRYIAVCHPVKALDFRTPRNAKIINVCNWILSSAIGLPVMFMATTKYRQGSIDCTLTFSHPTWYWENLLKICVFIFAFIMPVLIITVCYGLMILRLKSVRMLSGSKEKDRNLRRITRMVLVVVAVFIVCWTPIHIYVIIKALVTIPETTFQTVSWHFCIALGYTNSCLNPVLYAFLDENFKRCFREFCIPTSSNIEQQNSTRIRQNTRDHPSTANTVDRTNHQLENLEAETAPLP
T2 sequence (P41143 whole entry): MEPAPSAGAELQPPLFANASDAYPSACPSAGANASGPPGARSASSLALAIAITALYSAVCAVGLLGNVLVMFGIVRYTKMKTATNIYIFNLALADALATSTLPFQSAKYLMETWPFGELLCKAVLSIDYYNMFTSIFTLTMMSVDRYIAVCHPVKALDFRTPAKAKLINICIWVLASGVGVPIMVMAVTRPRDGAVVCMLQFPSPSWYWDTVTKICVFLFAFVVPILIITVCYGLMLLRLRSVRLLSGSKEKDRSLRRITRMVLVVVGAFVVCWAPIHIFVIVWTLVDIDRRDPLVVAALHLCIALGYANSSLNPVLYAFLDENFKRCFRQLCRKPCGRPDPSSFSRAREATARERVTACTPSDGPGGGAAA
T1 sequence (P41145 whole entry): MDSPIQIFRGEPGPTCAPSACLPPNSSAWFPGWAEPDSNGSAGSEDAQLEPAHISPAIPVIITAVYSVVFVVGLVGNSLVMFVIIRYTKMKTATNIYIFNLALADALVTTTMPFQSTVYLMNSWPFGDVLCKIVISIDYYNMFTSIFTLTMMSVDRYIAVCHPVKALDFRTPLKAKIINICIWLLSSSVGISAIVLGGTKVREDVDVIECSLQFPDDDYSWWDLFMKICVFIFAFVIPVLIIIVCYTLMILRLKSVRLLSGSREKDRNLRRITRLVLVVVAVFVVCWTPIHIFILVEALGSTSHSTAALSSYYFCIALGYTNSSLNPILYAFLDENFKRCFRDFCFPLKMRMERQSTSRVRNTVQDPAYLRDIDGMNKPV

Structure (SMILES)	Ki [1]	Ki [2]	Ki (Mu-type opioid receptor [3])	EC50 [4]	Emax [4]	EC50 (Mu-type opioid receptor [5])	Emax (Mu-type opioid receptor [5])	EC50 [6]	Emax [6]	Ki [7]
Cn1c2c(c3ccccc31)C[C@@]13Cc4ccc(O)cc4[C@@]1(CCN(CC1CC1)C3)C2	1520 nM	1790 nM	469 nM							
COc1ccc2c(c1)[C@]13CCN(C)C[C@@]1(C2)Cc1c(n(C)c2ccccc12)C3	3810 nM	> 10000 nM	713 nM							
CN1CC[C@]23Cc4[nH]c5ccccc5c4C[C@]2(Cc2ccc(O)cc23)C1	1190 nM	1120 nM	104 nM							
CN1CC[C@]23Cc4c(c5ccccc5n4C)C[C@]2(Cc2ccc(O)cc23)C1	1120 nM	268 nM	40.2 nM	65 nM	77.3%	174 nM	95.7%	62.1 nM	76.2%	
COc1ccc2c(c1)[C@]13CCN(CC4CC4)C[C@@]1(C2)Cc1c([nH]c2ccccc12)C3	2550 nM	6650 nM	1420 nM							
COc1ccc2c(c1O)[C@]13CCN(C)[C@H](C2)[C@]1(O)Cc1c([nH]c2ccccc12)C3	3160 nM	21.8 nM	1850 nM							
COc1c(O)ccc2c1[C@]13CCN(C)[C@H](C2)[C@]1(O)Cc1c([nH]c2ccccc12)C3		4.5 nM	474 nM							
Oc1ccc2c3c1O[C@H]1c4[nH]c5ccccc5c4C[C@@]4(O)[C@@H](C2)N(CC2CC2)CC[C@]314 [NALTRINDOLE]										0.2 nM
Oc1ccc2c(c1)[C@]13CCN(CC4CC4)C[C@@]1(C2)Cc1c([nH]c2ccccc12)C3	704 nM	2550 nM	523 nM	10 nM	91.4%	33 nM	88.6%	67.1 nM	79.9%	
COc1ccc2c(c1)[C@]13CCN(C)C[C@@]1(C2)Cc1c([nH]c2ccccc12)C3	5120 nM	765 nM	1820 nM							
